Assay [1] has as its system normal CCD-18Co cell line. The experiment in a line: MTT in vitro antiproliferation assay, CCD-18Co. Type of assay: cell-based. As to conditions: Homo sapiens, 24 h, read-out: IC50 ± SD CCD-18Co.
Assay [2] has as its system lung normal (MRC-5) cell line. The experiment in a line: MTT in vitro antiproliferation assay, MRC-5. Type of assay: cell-based. As to conditions: Homo sapiens, MRC5, 24 h, read-out: IC50 ± SD MRC-5.
The test system of assay [3] is cancer cell lines (ASPC-1, A549, MCF-7, HCT 116). The experiment in a line: MTT in vitro antiproliferation assay, cancer cell line panel. The class given is cell-based, human. The following applies: for IC50: Homo sapiens, 24 h, read-out: IC50 values in cancer cell lines (range); for selectivity index (SI) / cancer cell selectivity over normal cells (MRC-5), range: range over cancer cell lines vs MRC-5.

A further assay concerns A549 cells. The experiment in a line: Cell cycle analysis by flow cytometry. Type of assay: cell-based, human. The following applies: A549, up to 1.0 μM, 24 h, compared to vehicle. A general note: In flow cytometry, cells or beads pass a laser one at a time.
Another assay deals with tubulin. The experiment in a line: In vitro tubulin polymerization assay. Type of assay: biochemical. As to conditions: 20 μM, compared to vehicle control.
The subject of assay [4] is lung cancer (A549) cell line. The experiment in a line: MTT in vitro antiproliferation assay, A549. Type of assay: cell-based, human. As to conditions: for IC50: Homo sapiens, A549, 24 h, read-out: IC50 ± SD A549; for selectivity index (SI), cancer cells (A549) over normal cells (MRC-5): IC50 MRC-5 / IC50 A549.
Another assay concerns MCF-7 cells. The experiment in a line: Cell cycle analysis by flow cytometry. The class given is cell-based, human. The following applies: MCF-7, up to 1.0 μM, 24 h, compared to vehicle.
Assay [5] has as its system pancreatic cancer (ASPC-1) cell line. The experiment in a line: MTT in vitro antiproliferation assay, ASPC-1. The class given is cell-based. The following applies: Homo sapiens, ASPC1, 24 h, read-out: IC50 ± SD ASPC-1.
In assay [6] the test system is lung normal IMR-90 cell line. The experiment in a line: MTT in vitro antiproliferation assay, IMR-90. Type of assay: cell-based. As to conditions: Homo sapiens, IMR-90, 24 h, read-out: IC50 ± SD IMR-90.
Assay [7] has as its system breast cancer (MCF-7) cell line. The experiment in a line: MTT in vitro antiproliferation assay, MCF-7. The class given is cell-based. The following applies: Homo sapiens, MCF7, 24 h, read-out: IC50 ± SD MCF-7.
Assay [8] deals with colon cancer (HCT 116) cell line. The experiment in a line: MTT in vitro antiproliferation assay, HCT 116. The following applies: Homo sapiens, HCT-116, 24 h, read-out: IC50 ± SD HCT 116. The class given is cell-based.
The subject of a further assay is 4T1 cells tumor. The experiment in a line: In vivo antitumor activity, 4T1 xenograft model, 11 day study. Also noted: species or system BALB/c mice. As to conditions: G4 DOX: 2 mg/kg IP once in 3 days. An outline of the steps:
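BALB/c mice received 4T1 cells (1 × 10^5/mouse) subcutaneously into the left mammary fat pad. Caliper volume = length × width²/2. At about 50 mm³, mice were allocated to four groups, unrandomized and unblinded. All dosing was IP: 0.9% saline vehicle; test compound 0.711 or 1.422 mg/kg (days 1–3) then 14.22 or 28.44 mg/kg (days 4–11); doxorubicin 2 mg/kg every 3 days. Tumours were excised on day 12 and volume and mass measured; one-way ANOVA.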

Molecules are shown by their SMILES. Bounds are passed on as bounds.

Take `CCCSc1ccc2nc(NC(=O)OC)[nH]c2c1` [Al, albendazole]: the IC50 – broadly, the concentration that inhibits the measured activity by half – is 119 µM in assay [1]; 96.1 µM in [2]; 52.7 to 72.4 µM in assay [3]; 72.4 µM in assay [4]; 56.3 µM in assay [5]; 285 µM in assay [6]. Further, the IC50 stood at 59 µM in [7] and 52.7 µM in [8]. For the same compound, the “times lower activity than the CLC and NOZ” value in [3] (IC50 comparison) is recorded as 7–10. The “accumulation of cells in the G2/M phase” value in the assay with A549 cells and with MCF-7 cells was “slight accumulation of cells in the G2/M phase” each time. For the same compound, the “effect on tubulin polymerization” value in the assay with tubulin is “inhibition of tubulin polymerization”. Also, in [4], the “selectivity index (SI), cancer cells (A549) over normal cells (MRC-5)” value was determined as 1.32.
Regarding `CCCSc1ccc2[nH]c(N[C@H]3O[C@@H](CO)[C@H](O)[C@@H](O)[C@@H]3O)nc2c1` [Al–G, albendazole amine glucose conjugate], the IC50 in [1] is 701 µM; in assay [2], 895 µM; in assay [3], 131 to 182 µM; in [4] it was 139 µM; in assay [5], 182 µM; in assay [6], more than 1000 µM. Also, the IC50 in [7] came out at 131 µM; in [8], 156 µM. Moreover, the “selectivity index (SI) / cancer cell selectivity over normal cells (MRC-5), range” value in assay [3] is “five to seven times”. Further, the “accumulation of cells in the G2/M phase” value in the assay with A549 cells and with MCF-7 cells was “slight accumulation of cells in the G2/M phase” throughout. In addition, the “effect on tubulin polymerization” value in the assay with tubulin is “inhibition of tubulin polymerization”.
As for `COC(=O)Nc1nc2ccc(C(=O)c3cccs3)cc2[nH]1` [NOZ, nocodazole], the IC50 in assay [2] turned out to be 12 µM; in assay [4], 10.8 µM; in assay [5], 10.5 µM; in [7], 7.41 µM; in assay [8], 6.82 µM. The “selectivity index (SI) / cancer cell selectivity over normal cells (MRC-5), range” value in assay [3] is recorded as 1.1–1.8. The “effect on tubulin polymerization” value in the assay with tubulin is “inhibited”. In addition, the “selectivity index (SI), cancer cells (A549) over normal cells (MRC-5)” value in assay [4] is 1.2.
Take `CC(=O)O[C@H]1C(=O)[C@@]2(C)[C@H]([C@H](OC(=O)c3ccccc3)[C@]3(O)C[C@H](OC(=O)[C@H](O)[C@@H](NC(=O)c4ccccc4)c4ccccc4)C(C)=C1C3(C)C)[C@]1(OC(C)=O)CO[C@@H]1C[C@@H]2O` [PCL, paclitaxel]: the “effect on tubulin polymerization” value in the assay on tubulin was “enhanced the tubulin polymerization”.
On to `COc1cccc2c1C(=O)c1c(O)c3c(c(O)c1C2=O)C[C@@](O)(C(=O)CO)C[C@@H]3O[C@H]1C[C@H](N)[C@H](O)[C@H](C)O1` [doxorubicin], for which, in the assay with 4T1 cells tumor, the “average tumor mass reduction at the endpoint” value was determined as 14.5% and the “average tumor volume reduction at the endpoint compared to G1” value was 29.4%.

Source of the values: article PMC9575670 (Journal of Medicinal Chemistry, 2022).
